Results on 30 molecules are retold here after ChEMBL document CHEMBL1140699, “Stereospecific high-affinity TRPV1 antagonists: chiral N-(2-benzyl-3-pivaloyloxypropyl) 2-[4-(methylsulfonylamino)phenyl]propionamide analogues” (J Med Chem, 2008).

Active and inactive are the calls of the source. No cut-off for these calls is given here.

Test [1] deals with Transient receptor potential cation channel subfamily V member 1 (Rattus norvegicus) (UniProt O35433). The test is described as follows: Agonist activity at rat TRPV1 receptor expressed in CHO cells assessed as calcium 45 uptake relative to 300 nM capsaicin. It is filed as functional, cell-based.
The target of test [2] is T1, Transient receptor potential cation channel subfamily V member 1 (Rattus norvegicus, UniProt O35433). The test is described as follows: Displacement of [3H]RTX from rat TRPV1 receptor expressed in CHO cells. It is filed as cell-based. The procedure, abridged: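 Competitive binding against [3H]resiniferatoxin in CHO cells heterologously expressing rat TRPV1 (CHO/VR1). Affinity reported as Ki.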

Test [3] deals with Transient receptor potential cation channel subfamily V member 1 (Rattus norvegicus) (UniProt O35433). The test is described as follows: Agonist activity at rat TRPV1 receptor expressed in CHO cells assessed as calcium 45 uptake at 30 uM. It is filed as functional, cell-based. The procedure, abridged: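 45Ca2+ uptake in CHO cells heterologously expressing rat TRPV1 (CHO/VR1). Compounds tested for agonism at 30 µM and scored as not effective or weakly effective. Results from 1–5 experiments.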

The target of test [4] is T1, Transient receptor potential cation channel subfamily V member 1. The test is described as follows: (§1) Antagonist activity at rat TRPV1 receptor expressed in CHO cells assessed as calcium 45 uptake. It is filed as functional, cell-based.
Test [5] has as its target Transient receptor potential cation channel subfamily V member 1 (Rattus norvegicus) (UniProt O35433). The test is described as follows: Antagonist activity at rat TRPV1 receptor expressed in CHO cells assessed as capsaicin-induced calcium 45 uptake. It is filed as functional, cell-based. Also on record: concentration or dose not given beside the values. The procedure, abridged:
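Chinese hamster ovary cells heterologously expressing rat TRPV1 (CHO/VR1). Compounds were tested as antagonists of 150 nM capsaicin-induced ⁴⁵Ca²⁺ uptake. Antagonism was reported as Ki, with activity scored at 30 µM where potency was low. Results come from 1–5 experiments.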

Test [6] shares this target. The test is described as §1. It is filed as functional, cell-based.

T1 sequence (O35433 whole entry): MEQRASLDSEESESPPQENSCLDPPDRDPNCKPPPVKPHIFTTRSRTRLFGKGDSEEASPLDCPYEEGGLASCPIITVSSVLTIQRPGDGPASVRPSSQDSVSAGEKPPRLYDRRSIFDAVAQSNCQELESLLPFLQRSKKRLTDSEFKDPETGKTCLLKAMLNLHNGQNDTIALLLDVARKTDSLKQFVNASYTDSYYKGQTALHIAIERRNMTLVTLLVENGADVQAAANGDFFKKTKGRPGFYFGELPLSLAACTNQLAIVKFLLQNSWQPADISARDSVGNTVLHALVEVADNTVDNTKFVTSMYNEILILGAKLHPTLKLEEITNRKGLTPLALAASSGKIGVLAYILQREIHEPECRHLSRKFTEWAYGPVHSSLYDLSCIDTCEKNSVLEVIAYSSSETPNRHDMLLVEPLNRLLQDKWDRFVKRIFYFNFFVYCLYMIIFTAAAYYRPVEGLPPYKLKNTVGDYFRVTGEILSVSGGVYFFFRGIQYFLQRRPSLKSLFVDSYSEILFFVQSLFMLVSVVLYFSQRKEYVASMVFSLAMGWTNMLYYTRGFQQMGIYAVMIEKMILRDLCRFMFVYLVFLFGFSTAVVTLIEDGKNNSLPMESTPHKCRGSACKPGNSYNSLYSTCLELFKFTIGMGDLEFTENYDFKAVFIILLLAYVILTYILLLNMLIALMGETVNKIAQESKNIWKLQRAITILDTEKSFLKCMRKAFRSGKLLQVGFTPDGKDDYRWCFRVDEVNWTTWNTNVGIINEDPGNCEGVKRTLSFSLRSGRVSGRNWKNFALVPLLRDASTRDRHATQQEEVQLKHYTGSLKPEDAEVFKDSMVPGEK
Chain of Transient receptor potential cation channel subfamily V member 1 (Rattus norvegicus) (O35433 whole entry): as above

On to `Cc1ccc(CC(CNC(=O)C(C)c2ccc(NS(C)(=O)=O)c(Cl)c2)COC(=O)C(C)(C)C)cc1C` (configuration not stated), for which, in test [1], the Activity turned out to be 16%.

In test [2], `C[C@H](C(=O)NC[C@H](COC(=O)C(C)(C)C)Cc1ccc(C(C)(C)C)cc1)c1ccc(NS(C)(=O)=O)c(F)c1` returned a Ki of 4.12 nM. For the same molecule, the result in test [3] was inactive.

Turning to `Cc1ccc(CC(CNC(=O)C2(c3ccc(NS(C)(=O)=O)cc3)CC2)COC(=O)C(C)(C)C)cc1C` (configuration not stated), in test [3], the result was inactive.

In the case of `CC(C)(C)C(=O)OCC(CNC(=S)NCc1ccc(NS(C)(=O)=O)c(F)c1)Cc1ccc(C(C)(C)C)cc1` (configuration not stated), the Activity in test [1] amounted to 5%. In addition, the Ki in test [4] is 52 nM.

`COc1cc(C(C)C(=O)NCC(COC(=O)C(C)(C)C)Cc2ccc(C)c(C)c2)ccc1NS(C)(=O)=O` (configuration not stated): the Activity in test [1] came out at 10%; in test [5], 63%.

`C[C@H](C(=O)NC[C@@H](COC(=O)C(C)(C)C)Cc1ccc(C(C)(C)C)cc1)c1ccc(NS(C)(=O)=O)c(Cl)c1`: the outcome in test [3] was inactive.

Take `Cc1ccc(CC(CNC(=S)NCc2ccc(NS(C)(=O)=O)c(F)c2)COC(=O)C(C)(C)C)cc1C` (configuration not stated): the outcome in test [3] was inactive.

Regarding `Cc1ccc(CC(CNC(=O)C(C)(C)c2ccc(NS(C)(=O)=O)cc2)COC(=O)C(C)(C)C)cc1C` (configuration not stated), the outcome in test [3] was inactive.

In the case of `C[C@H](C(=O)NC[C@@H](COC(=O)C(C)(C)C)Cc1ccc(C(C)(C)C)cc1)c1ccc(NS(C)(=O)=O)c(F)c1`, in test [2], the affinity, expressed as Ki, was 6.26 nM. Further, the result in test [3] was inactive.

Consider `Cc1ccc(CC(CNC(=O)C2(c3ccc(NS(C)(=O)=O)c(F)c3)CC2)COC(=O)C(C)(C)C)cc1C` (configuration not stated), for which, in test [3], the outcome was inactive.

For `Cc1ccc(CC(CNC(=O)Cc2ccc(NS(C)(=O)=O)c(F)c2)COC(=O)C(C)(C)C)cc1C` (configuration not stated), the Activity in test [5] was determined as 71%.

For `C[C@@H](C(=O)NC[C@@H](COC(=O)C(C)(C)C)Cc1ccccc1)c1ccc(NS(C)(=O)=O)c(F)c1`, in test [3], the result was inactive.

With `COc1cc(C2(C(=O)NCC(COC(=O)C(C)(C)C)Cc3ccc(C)c(C)c3)CC2)ccc1NS(C)(=O)=O` (configuration not stated), in test [3], the outcome was inactive.

As for `C[C@@H](C(=O)NC[C@H](COC(=O)C(C)(C)C)Cc1ccc(C(C)(C)C)cc1)c1ccc(NS(C)(=O)=O)c(F)c1`, in test [3], the outcome was inactive.

Take `CC(C)(C)C(=O)OCC(CNC(=O)Cc1ccc(NS(C)(=O)=O)c(F)c1)Cc1ccc(C(C)(C)C)cc1` (configuration not stated): the results for the Activity in test [1] and in test [5] were 7% and 56%, respectively. The Ki in test [4] amounted to 440 nM.

In test [2], `C[C@H](C(=O)NC[C@@H](COC(=O)C(C)(C)C)Cc1ccccc1)c1ccc(NS(C)(=O)=O)c(F)c1` yielded a Ki of 16.5 nM. In addition, in test [3], the outcome was inactive.

Regarding `C[C@H](C(=O)NC[C@H](COC(=O)C(C)(C)C)Cc1ccccc1)c1ccc(NS(C)(=O)=O)c(F)c1`, the result in test [3] was inactive.

Turning to `CC(C(=O)NCC(COC(=O)C(C)(C)C)Cc1ccc(C(C)(C)C)cc1)c1ccc(NS(C)(=O)=O)c(Cl)c1` (configuration not stated), in test [5], the Activity stood at 61%.

Turning to `C=C(C)[C@]12C[C@@H](C)[C@@]34O[C@](Cc5ccccc5)(O[C@@H]1[C@@H]3C=C(COC(=O)Cc1cc(I)c(O)c(OC)c1)C[C@]1(O)C(=O)C(C)=C[C@@H]41)O2` [IODORESINIFERATOXIN], the values for the Ki in test [2] and in test [4] were 0.61 nM and 12.2 nM, respectively. Further, the outcome in test [3] was inactive.

For the molecule `Cc1ccc(CC(CNC(=O)C(C)c2ccc(NS(C)(=O)=O)c(F)c2)COC(=O)C(C)(C)C)cc1C` (configuration not stated), the result in test [3] was inactive.

For the molecule `C[C@@H](C(=O)NC[C@H](COC(=O)C(C)(C)C)Cc1ccccc1)c1ccc(NS(C)(=O)=O)c(F)c1`, in test [3], the result was inactive.

Consider `CC(C(=O)NCC(COC(=O)C(C)(C)C)Cc1ccc(C(C)(C)C)cc1)c1ccc(NS(C)(=O)=O)cc1` (configuration not stated), for which the outcome in test [3] was inactive.

For `C[C@@H](C(=O)NC[C@@H](COC(=O)C(C)(C)C)Cc1ccc(C(C)(C)C)cc1)c1ccc(NS(C)(=O)=O)c(F)c1`, in test [1], the Activity was determined as 9%.

`COc1cc(C(C)(C)C(=O)NCC(COC(=O)C(C)(C)C)Cc2ccc(C)c(C)c2)ccc1NS(C)(=O)=O` (configuration not stated): the outcome in test [3] was inactive.

Turning to `Cc1ccc(CC(CNC(=O)C(C)c2ccc(NS(C)(=O)=O)cc2)COC(=O)C(C)(C)C)cc1C` (configuration not stated), the result in test [3] was inactive.

With `Oc1cc2c(cc1O)CN(C(=S)NCCc1ccc(Cl)cc1)CCC2`, the outcome in test [3] was inactive.

In test [2], `Cc1ccc(CC(CNC(=O)C(C)(C)c2ccc(NS(C)(=O)=O)c(F)c2)COC(=O)C(C)(C)C)cc1C` (configuration not stated) had a Ki of 280 nM. In addition, the result in test [3] was inactive.

In the case of `CC(C(=O)NCC(COC(=O)C(C)(C)C)Cc1ccc(C(C)(C)C)cc1)c1ccc(NS(C)(=O)=O)c(F)c1` (configuration not stated), the Activity in test [1] stood at 8%; in test [5] it was 95%.

Consider `C[C@H](C(=O)NC[C@H](COC(=O)C(C)(C)C)Cc1ccc(C(C)(C)C)cc1)c1ccc(NS(C)(=O)=O)c(Cl)c1`, for which, in test [3], the outcome was inactive.

Turning to `COc1cc(C(C)C(=O)NCC(COC(=O)C(C)(C)C)Cc2ccc(C(C)(C)C)cc2)ccc1NS(C)(=O)=O` (configuration not stated), in test [1], the Activity is 40%. Besides, in test [6], the outcome was inactive.
